# Assay results as given in paper PMC10237409 (Neuro-Oncology, 2022).
# Like-named read-outs stand apart in the source and are kept apart here.
# Assays:
# orthotopic glioblastoma = details: cited from earlier work
# glioblastoma = details: cited from earlier work
# CCR1 mRNA = CCR1 mRNA in whole blood; type: in vivo, human; details: after the fourth preoperative dose, 30 mg/day; mean (SD ± 28.5)
# Summary of the method: (§1)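 Patients took 30 mg/day orally on days 1–4 before salvage resection. Blood samples for pharmacodynamics were drawn at multiple time points through cycle 1 and at surgery. CCR1 and HEXIM1 expression in blood was measured by RNA-Seq.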
# [1] = type: in vivo, human
# Summary of the method: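 Patients took 30 mg/day orally on days 1–4, with salvage resection planned 6–24 h after the day 4 dose. Resected tumour (contrast-enhancing and non-enhancing where possible), CSF and time-matched plasma were collected during surgery. Results were summarised as geometric means. Free tissue concentration and unbound partition coefficient were estimated from plasma protein binding and tissue binding.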
# [2] = stated without reference; cited from earlier work
# [3] = Safety: treatment-related adverse events; type: in vivo, human
# Summary of the method: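 AEs were coded with MedDRA 24.0 and graded by NCI CTCAE 5.0. They were reported separately for the preoperative period (30 mg/day days 1–4, until maintenance start) and for postoperative maintenance (45 mg/day 4 days on/24 days off per 28-day cycle, onward). Maintenance continued until progression, unacceptable toxicity or consent withdrawal.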
# HEXIM1 mRNA = HEXIM1 mRNA in whole blood; type: in vivo, human; details: 72–96 h after the first preoperative dose, 30 mg/day
# Summary of the method: as §1
# [4] = test system: advanced cancers, including high-grade gliomas; details: 45 mg/day 4 days on/24 days off per 28-day cycle; cited from earlier work
# [5] = type: in vivo; details: human, plasma, oral, 30 mg/day; for AUC(0-t): GM AUC0-24, plasma; for Cmax: GM Cmax; for Tmax: Median tmax (range)
# Summary of the method: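 Patients took 30 mg/day orally on days 1–4 before resection. Plasma was sampled at multiple time points through cycle 1 and at surgery, then assayed by LC-MS/MS (High Assay Range). Cmax, tmax, AUC and t½ came from non-compartmental analysis and were summarised as geometric means.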
# [6] = postoperative maintenance 45 mg/day 4 days on/24 days off, n = 16
# [7] = preoperative 30 mg/day days 1–4, n = 20
compound,measurement,setting,value
Cc1sc2c(c1C)C(c1ccc(Cl)cc1)=N[C@@H](CC(=O)Nc1ccc(O)cc1)c1nnc(C)n1-2 [OTX015],Antitumor activity,orthotopic glioblastoma,showed antitumor activity
same,Penetration of brain tumor tissue,orthotopic glioblastoma; markedly lower concentrations in peritumoral and distant brain tissue,high penetration of brain tumor tissue
same,Clinical efficacy (study outcome),glioblastoma,lack of efficacy
Cn1cc(-c2cc(S(C)(=O)=O)ccc2OCC2CC2)c2ccccc2c1=O [Trotabresib],"Blood levels of CCR1 mRNA, % of baseline levels",CCR1 mRNA,45.8%
same,"Plasma concentration at the time of surgery, GM (% GCV)","[1]; after 30 mg/day days 1–4, n = 19",1020 nM
same,GM free (tissue binding-corrected) trotabresib concentration in brain tissue,"[1]; calculated, n = 20, GM (% GCV)",0.028 µM
same,"CSF concentration, GM (% GCV)",[1]; n = 13,0.14 µM
same,"Brain tumor tissue concentration, GM (% GCV)","[1]; resected tissue after 30 mg/day days 1–4, n = 20",0.74 µM
same,Lipophilicity,[2],high lipophilicity
same,Serious TRAEs,[3]; overall study,No serious TRAEs
same,Treatment discontinuation due to AEs,[3]; overall study,No patients discontinued treatment due to AEs
same,"Any TRAE, any grade, patients",[3]; [6],100%
same,"Asthenia, grade 3/4 TRAE, number of patients",[3]; [6],1 patient
same,"Thrombocytopenia, grade 3/4 TRAE, number of patients",[3]; [6],5 patients
same,"Dose reduction due to thrombocytopenia, number of patients","[3]; postoperative treatment period, 45 mg/day",1 patient
same,"Dose interruptions due to AEs, number of patients","[3]; postoperative treatment period, 45 mg/day, thrombocytopenia in 2, pancreatitis in 1",3 patients
same,Surgery delayed or canceled due to an AE,[3]; preoperative 30 mg/day days 1–4,No patients
same,"ALT increased, grade 3/4 TRAE, number of patients",[3]; [7],1 patient
same,"Any TRAE, any grade, patients",[3]; [7],60%
same,"Any TRAE, grade 3/4, patients",[3]; [7],10%
same,"Lymphopenia, grade 3/4 TRAE, number of patients",[3]; [7],1 patient
same,"Thrombocytopenia, grade 1/2, patients",[3]; [7],25%
same,Blood levels of HEXIM1 mRNA versus baseline,HEXIM1 mRNA,increased from baseline in all patients
same,Prolonged progression-free survival (PFS) in some patients,[4],up to 3 years
same,half-life,[5],46 h
same,AUC(0-t),"[5]; cycle 1 day 1, GM (% GCV)",5080 ng·h/mL
same,AUC(0-t),"[5]; cycle 1 day 4, GM (% GCV)",11200 ng·h/mL
same,Cmax,"[5]; cycle 1 day 1, GM (% GCV)",392 ng/mL
same,Cmax,"[5]; cycle 1 day 4, GM (% GCV)",720 ng/mL
same,Tmax,[5]; cycle 1 day 1,1.5 h
same,Tmax,[5]; cycle 1 day 4,1.9 h
